Most compounds without a hit are left out; they make up all but 2.7% or so of the library.
OXTR ag: human OXTR agonists, primary screen, fluorescence, CHO-OTR cells, Fluo-8 calcium | Oxytocin receptor (Homo sapiens), P30559 | Fluo-8 calcium fluorescence; normalized: DMSO 0%, oxytocin 100% | activation, % at 3 µM | 320,000 tested, 0.32% active;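 active means activation above the mean of all tested compounds plus 3 SD, cutoff set per screening run, cut at about 20% in these data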;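 further: peak over basal fluorescence ratio from a 100 s FLIPR kinetic read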
OX1R antag-1: antagonists of human orexin 1 receptor (OX1R); Orexin/Hypocretin receptor type 1 (Homo sapiens), O43613; OX1R-expressing cells, FRET antagonist read-out; inhibition, % at 6.6 µM; 330,000 tested, 1.8% active; in the data active means inhibition mostly above about 38%, no sharp cut-off; inactive means mostly below about 40%;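 further: 0% = agonist challenge alone and 100% = reference antagonist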
OXTR potentiate: human OXTR potentiators, primary screen, fluorescence, CHO-OTR cells, Fluo-8 calcium | Oxytocin receptor (Homo sapiens), P30559 | Fluo-8 calcium fluorescence, potentiator mode; 0% = oxytocin EC15, 100% = EC100 | activation, % at 3 µM | 320,000 tested, 0.061% active;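 active means activation above that plate's cutoff, the mean activation of tested compounds plus 3 SD, cut at about 6.6% in these data, passing the limit was not always enough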;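 further: 100% uses oxytocin at 75 nM as the full agonist control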
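System: human OTR in CHO cells; Also added: sub-maximal oxytocin, roughly EC15; Timing: compound 6 min at room temperature before oxytocin, 100 s read; Technique: Fluo-8 intracellular calcium fluorescence, ex 470-495, em 515-575 nm; Controls: oxytocin EC15 low and EC100 high; Replication: singlicate.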
CHO parental Ca: ATP-evoked calcium signal inhibitors, parental CHO, primary screen, counter-screen for OX1R antagonist project, cell-based, fluorescence, Fluo-8 calcium dye; parental CHO-K1, ATP-induced calcium, Fluo-8 fluorescence; inhibition, % at 5.6 µM; 330,000 tested, 0.63% active; AID 463079, 2010;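 active means inhibition above that plate's mean sample inhibition plus 3 SD, cut at about 26% in these data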;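 further: 0% = ATP-challenged DMSO wells and 100% = DMSO wells without ATP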
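test system = CHO parental line | reagent = ATP stimulus | measured by = intracellular calcium via Fluo-8 no-wash fluorescent dye | control set = ATP and no-ATP DMSO wells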
OX1R antag-2: OX1R (HCRTR1) antagonists, primary screen, fluorescence, CHO/OX1R cells, Fluo-8 calcium, orexin A. Orexin/Hypocretin receptor type 1 (Homo sapiens), O43613. Fluo-8 calcium fluorescence. inhibition, % at 5 µM. 330,000 tested, 0.43% active. AID 434989, 2010;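 active means inhibition above its plate's threshold, mean inhibition of all tested compounds on the plate plus 3 SD, cut at about 37% in these data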;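 further: 0% = orexin A challenge wells and 100% = SB-334867-A antagonist wells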
V1aR counter: agonists of human V1a receptor, primary screen, counter-screen for OXTR agonist project, fluorescence, CHO-V1R cells; Vasopressin V1a receptor (Homo sapiens), P37288; Fluo-8 calcium fluorescence, agonist mode; 0% DMSO, 100% 3 nM vasopressin; activation, % at 3 µM; 320,000 tested, 0.25% active;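 active means activation above the mean activation of all tested compounds plus 3 SD, per screening run, cut at about 20% in these data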;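 further: signal is peak over basal fluorescence ratio across a 100 second FLIPR read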
* = called active by the depositor.

SMILES | OXTR ag | OX1R antag-1 | OXTR potentiate | CHO parental Ca | OX1R antag-2 | V1aR counter
Cc1cc(C)nc(SCC(=O)Nc2ccnc3ccccc23)n1 | 14.8 | 44.1 | -10.7 | 36.4* | 35.3 | 8.1
c1ccc2c(c1)OCC(CNc1ncnc3sccc13)O2 (configuration not stated) | 14.6 | 52.0 | -8.0 | 67.8* | 23.9 | 6.2
COc1cccc2cc(C(=O)NCC3CCCO3)c(=O)oc12 (configuration not stated) | 0.6 | 76.7* | -1.8 | -3.9 | -7.6 | 0.5
O=C(C1=C(O)C(=O)N(c2ncccn2)C1c1cccc(Cl)c1)c1ccco1 (configuration not stated) | -0.3 | 6.0 | 0.2 | 1.4 | -2.2 | -0.7
COc1ccc(-c2nc(-c3ccc(NC(=O)c4ccncc4)cc3)no2)cc1OC | 6.2 | 59.6* | -9.6 | 25.6 | 4.8 | 4.8
Cc1cc(C)n2nc(-c3ccccc3)cc2n1 | -1.6 | 25.9 | -8.3 | -2.0 | -10.7 | 1.4
O=C(Nc1cccc2cccnc12)c1cccc2ccccc12 | -1.8 | 24.7 | -3.2 | -20.2 | -26.8 | -0.1
Cc1ccc(C(=O)NCC(=O)N(C)CC(=O)Nc2c(Cl)cccc2Cl)s1 | -0.3 | 8.1 | -9.7 | -8.7 | -11.7 | -0.8
Cc1cc(C)cc(NC(=O)CSc2nnc(CNC(=O)c3ccco3)n2C)c1 | -0.7 | 6.2 | 1.0 | -9.4 | -9.4 | 0.7
N#C/C(=C/c1ccc(Sc2nc3ccccc3[nH]2)o1)c1cccc(Br)c1 | -0.5 | 79.9* | -19.5 | 29.5 | 18.9 | 0.5
Cc1nn(-c2ccccc2)c2sc(C(=O)O)cc12 | 0.1 | 4.0 | -6.0 | -12.5 | -20.0 | 0.5
CC(=O)Oc1c(Cl)cc(N(C(C)=O)S(=O)(=O)c2ccccc2)c2ccccc12 | -4.3 | 32.9 | -5.0 | -27.9 | -26.5 | -1.2
O=C(CN1C(=O)NC(c2ccccc2)(c2ccccc2)C1=O)NCc1ccc(F)cc1 | 1.3 | 40.5* | -8.5 | -20.9 | 21.4 | -0.1

Screens deposited in PubChem BioAssay by The Scripps Research Institute Molecular Screening Center.
